Values after ≈ are worked out from the molar mass of the structure shown. “Also recorded” adds a separate entry of the source.
Key:
[1] = system: S. aureus NRS119 (MRSA); assay: MIC, broth microdilution; format: cell-based, Staphylococcus aureus; settings: Staphylococcus aureus, MRSA|NRS119
[2] = system: S. aureus NRS107 (MRSA); assay: MIC, broth microdilution; format: cell-based, Staphylococcus aureus; settings: Staphylococcus aureus, MRSA|NRS107
[3] = system: S. aureus USA 400 (MRSA); assay: MIC, broth microdilution; format: cell-based, Staphylococcus aureus; settings: Staphylococcus aureus, MRSA|USA400
[4] = system: S. aureus NRS19 (VISA); assay: MBC, plating onto TSA; format: cell-based, Staphylococcus aureus; settings: Staphylococcus aureus, NRS19|VISA
[5] = system: S. aureus NRS19 (VISA); assay: MIC, broth microdilution; format: cell-based, Staphylococcus aureus; settings: Staphylococcus aureus, NRS19|VISA
[6] = system: S. aureus VRS4 (VRSA); assay: MBC, plating onto TSA; format: cell-based, Staphylococcus aureus; settings: Staphylococcus aureus, VRSA
[7] = system: S. aureus USA 400 (MRSA); assay: MBC, plating onto TSA; format: cell-based, Staphylococcus aureus; settings: Staphylococcus aureus, MRSA|USA400
[8] = system: S. aureus VRS1 (VRSA); assay: MBC, plating onto TSA; format: cell-based, Staphylococcus aureus; settings: Staphylococcus aureus, VRSA
[9] = system: S. aureus VRS5 (VRSA); assay: MIC, broth microdilution; format: cell-based, Staphylococcus aureus; settings: Staphylococcus aureus, VRSA
[10] = system: S. aureus VRS1 (VRSA); assay: MIC, broth microdilution; format: cell-based, Staphylococcus aureus; settings: Staphylococcus aureus, VRSA
[11] = system: S. aureus NRS1 (VISA); assay: MBC, plating onto TSA; format: cell-based, Staphylococcus aureus; settings: Staphylococcus aureus, NRS1|VISA
[12] = system: S. aureus NRS1 (VISA); assay: MIC, broth microdilution; format: cell-based, Staphylococcus aureus; settings: Staphylococcus aureus, NRS1|VISA
[13] = system: S. aureus USA300 (MRSA); assay: MBC, plating onto TSA; format: cell-based, Staphylococcus aureus; settings: Staphylococcus aureus, MRSA|USA300
[14] = system: S. aureus VRS4 (VRSA); assay: MIC, broth microdilution; format: cell-based, Staphylococcus aureus; settings: Staphylococcus aureus, VRSA
[15] = system: S. aureus NRS194 (MRSA); assay: MIC, broth microdilution; format: cell-based, Staphylococcus aureus; settings: Staphylococcus aureus, MRSA|NRS194
[16] = system: S. aureus NRS119 (MRSA); assay: MBC, plating onto TSA; format: cell-based, Staphylococcus aureus; settings: Staphylococcus aureus, MRSA|NRS119
[17] = system: two VISA isolates; assay: MIC against VISA isolates; format: cell-based; settings: Staphylococcus aureus
[18] = system: S. aureus NRS37 (VISA); assay: MIC, broth microdilution; format: cell-based, Staphylococcus aureus; settings: Staphylococcus aureus, NRS37|VISA
[19] = system: S. aureus USA500 (MRSA); assay: MBC, plating onto TSA; format: cell-based, Staphylococcus aureus; settings: Staphylococcus aureus, MRSA|USA500
[20] = system: S. aureus NRS194 (MRSA); assay: MBC, plating onto TSA; format: cell-based, Staphylococcus aureus; settings: Staphylococcus aureus, MRSA|NRS194
[21] = system: S. aureus NRS107 (MRSA); assay: MBC, plating onto TSA; format: cell-based, Staphylococcus aureus; settings: Staphylococcus aureus, MRSA|NRS107
[22] = system: methicillin-resistant Staphylococcus aureus (MRSA) ATCC 43300; assay: MIC, broth microdilution; format: cell-based; settings: Staphylococcus aureus, ATCC43300|MRSA
[23] = system: S. aureus ATCC 43300 (MRSA); assay: MBC, plating onto TSA; format: cell-based, Staphylococcus aureus; settings: Staphylococcus aureus, ATCC43300|MRSA
[24] = system: three VRSA strains; assay: MIC against VRSA strains; format: cell-based; settings: Staphylococcus aureus
[25] = system: S. aureus USA500 (MRSA); assay: MIC, broth microdilution; format: cell-based, Staphylococcus aureus; settings: Staphylococcus aureus, MRSA|USA500
[26] = system: S. aureus VRS5 (VRSA); assay: MBC, plating onto TSA; format: cell-based, Staphylococcus aureus; settings: Staphylococcus aureus, VRSA
[27] = system: MRSA USA300; assay: Time-kill analysis; format: cell-based, Staphylococcus aureus; settings: MRSA USA300, 3 × MIC, 37 °C
Summary of the method: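 Late-log-phase cells diluted to ~1 × 10^8 CFU/mL in MHB and exposed to test compound or vancomycin in triplicate at 37 °C. 20 μL samples taken at 0, 2, 4, 6, 8, 10, 12 and 24 h, serially diluted in PBS, and plated on TSA. Plates incubated 18–20 h at 37 °C, then viable CFU/mL counted. Data given as mean ± standard deviation.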

[28] = system: S. aureus NRS37 (VISA); assay: MBC, plating onto TSA; format: cell-based, Staphylococcus aureus; settings: Staphylococcus aureus, NRS37|VISA
[29] = system: S. aureus USA300 (MRSA); assay: MIC, broth microdilution; format: cell-based, Staphylococcus aureus; settings: Staphylococcus aureus, MRSA|USA300
[30] = system: human embryonic kidney (HEK293) cell line; assay: In vitro cytotoxicity, MTS assay; settings: 40 μg/mL
[31] = human, microsomes, pH 7.4

Row | SMILES | MIC [1] [µg/mL] | MIC [2] [µg/mL] | MIC [3] [µg/mL] | MBC [4] [µg/mL] | MIC [5] [µg/mL] | MBC [6] [µg/mL] | MBC [7] [µg/mL] | MBC [8] [µg/mL] | MIC [9] [µg/mL] | MIC [10] [µg/mL] | MBC [11] [µg/mL] | MIC [12] [µg/mL] | MBC [13] [µg/mL] | MIC [14] [µg/mL] | MIC [15] [µg/mL] | MBC [16] [µg/mL] | MIC [18] [µg/mL] | MBC [19] [µg/mL] | MBC [20] [µg/mL] | MBC [21] [µg/mL] | further results
1 | CN[C@H](CC(C)C)C(=O)N[C@H]1C(=O)N[C@@H](CC(N)=O)C(=O)N[C@H]2C(=O)N[C@H]3C(=O)N[C@H](C(=O)N[C@H](C(=O)O)c4cc(O)cc(O)c4-c4cc3ccc4O)[C@H](O)c3ccc(c(Cl)c3)Oc3cc2cc(c3O[C@@H]2O[C@H](CO)[C@@H](O)[C@H](O)[C@H]2O[C@H]2C[C@](C)(N)[C@H](O)[C@H](C)O2)Oc2ccc(cc2Cl)[C@H]1O [Vancomycin, reference compound] | < 1.5 | < 1.5 | 0.7 (≈ 0.483 µM) | < 1.5 | < 1.5 | > 190 | 0.7 (≈ 0.483 µM) | > 190 | > 190 | > 190 | 3 (≈ 2.07 µM) | 3 (≈ 2.07 µM) | 0.7 (≈ 0.483 µM) | > 190 | 0.7 (≈ 0.483 µM) | < 1.5 | 3 (≈ 2.07 µM) | 0.7 (≈ 0.483 µM) | 0.7 (≈ 0.483 µM) | < 1.5 | MIC [17]: 3 µg/mL (≈ 2.07 µM); MIC [22]: 0.7 µg/mL (≈ 0.483 µM); MBC [23]: 0.7 µg/mL (≈ 0.483 µM); MIC [24]: > 190 µg/mL; MIC [25]: 0.7 µg/mL (≈ 0.483 µM); MBC [26]: > 190 µg/mL; time to completely eradicate MRSA growth [27]: 24 h; MBC [28]: 3 µg/mL (≈ 2.07 µM); MIC [29]: 0.7 µg/mL (≈ 0.483 µM)
2 | [H]/N=C(\N)NN=C(C)c1sc(-c2ccc(-c3cccc4ccccc34)cc2)nc1C [compound 25, (E)-2-(1-(4-Methyl-2-(4-(naphthalen-1-yl)phenyl)thiazol-5-yl)ethylidene)hydrazinecarboximidamide] | 1.6 (≈ 4 µM) | 1.6 (≈ 4 µM) | 1.6 (≈ 4 µM) | 1.6 (≈ 4 µM) | 1.6 (≈ 4 µM) | 3.2 (≈ 8.01 µM) | 1.6 (≈ 4 µM) | 3.2 (≈ 8.01 µM) | 3.2 (≈ 8.01 µM) | 3.2 (≈ 8.01 µM) | 1.6 (≈ 4 µM) | 1.6 (≈ 4 µM) | 1.6 (≈ 4 µM) | 3.2 (≈ 8.01 µM) | 1.6 (≈ 4 µM) | 1.6 (≈ 4 µM) | 1.6 (≈ 4 µM) | 3.2 (≈ 8.01 µM) | 1.6 (≈ 4 µM) | 1.6 (≈ 4 µM) | toxicity to mammalian cells (MTS assay) [30]: not toxic; also recorded: improved toxicity profile; MIC [17]: 1.6 µg/mL (≈ 4 µM); MIC ([22]; MRSA ATCC 43300): 1.6 µg/mL (≈ 4 µM); MBC [23]: 1.6 µg/mL (≈ 4 µM); MIC [25]: 1.6 µg/mL (≈ 4 µM); MBC [26]: 3.2 µg/mL (≈ 8.01 µM); time to completely eradicate MRSA growth [27]: 10 h; MBC [28]: 1.6 µg/mL (≈ 4 µM); MIC [29]: 1.6 µg/mL (≈ 4 µM)
3 | CC(=O)CC(c1ccccc1)c1c(O)c2ccccc2oc1=O (stereo not shown) [Warfarin] | – | – | – | – | – | – | – | – | – | – | – | – | – | – | – | – | – | – | – | – | NADPH-dependent CLint [31]: 0.0 µL/min/mg; NADPH-free CLint [31]: 0.0 µL/min/mg
4 | [H]/N=C(\N)NN=C(C)c1sc(-c2ccc(-c3ccc(C(F)(F)F)cc3)cc2)nc1C [22c, (E)-2-(1-(4-Methyl-2-(4′-(trifluoromethyl)-[1,1′-biphenyl]-4-yl)thiazol-5-yl)ethylidene)hydrazinecarboximidamide] | 6.7 (≈ 16 µM) | 3.3 (≈ 7.9 µM) | 6.7 (≈ 16 µM) | 3.3 (≈ 7.9 µM) | 3.3 (≈ 7.9 µM) | 6.7 (≈ 16 µM) | 13.3 (≈ 31.9 µM) | 6.7 (≈ 16 µM) | 6.7 (≈ 16 µM) | 6.7 (≈ 16 µM) | 3.3 (≈ 7.9 µM) | 3.3 (≈ 7.9 µM) | 6.7 (≈ 16 µM) | 6.7 (≈ 16 µM) | 6.7 (≈ 16 µM) | 6.7 (≈ 16 µM) | 3.3 (≈ 7.9 µM) | 3.3 (≈ 7.9 µM) | 13.3 (≈ 31.9 µM) | 6.7 (≈ 16 µM) | toxicity to mammalian cells (MTS assay) [30]: toxic; MIC ([22]; MRSA ATCC 43300): 3.3 µg/mL (≈ 7.9 µM); MBC [23]: 3.3 µg/mL (≈ 7.9 µM); MIC [24]: 6.7 µg/mL (≈ 16 µM); MIC [25]: 3.3 µg/mL (≈ 7.9 µM); MBC [26]: 6.7 µg/mL (≈ 16 µM); MBC [28]: 3.3 µg/mL (≈ 7.9 µM); MIC [29]: 6.7 µg/mL (≈ 16 µM)
